Source: PubChem BioAssay
The source made the active and inactive calls.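 How the source made its calls, unless noted: active means viability at or below 10% of carrier control in both of two separate runs; inconclusive means viability at or below 10% in only one of the two runs; inactive means the rest.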

Columns and labels:
[1] = Her2 expression decrease, cell viability multiplex – SKBR3 breast tumor cells, AlphaScreen, ATP viability, primary screen (AID 461;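 active means Her2 level under about 52% in both replicate screens, with viability over 70% of control, limit read from the data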;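 on Her2 level: lower value means less Her2 protein in the cells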;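 on viability: percent of carrier control wells set as 100% viability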); conditions: SKBR3 Her2 protein level, 18-24 h, measured here: SKBR3 viability, ATP luminescence, at 10 µM
[2] = target: Receptor tyrosine-protein kinase erbB-2 (Homo sapiens) (UniProt P04626); assay: as above; conditions: 18-24 h, at 10 µM, stronger effect = lower value
Sequence of Receptor tyrosine-protein kinase erbB-2 (Homo sapiens) (P04626 whole entry, looked up): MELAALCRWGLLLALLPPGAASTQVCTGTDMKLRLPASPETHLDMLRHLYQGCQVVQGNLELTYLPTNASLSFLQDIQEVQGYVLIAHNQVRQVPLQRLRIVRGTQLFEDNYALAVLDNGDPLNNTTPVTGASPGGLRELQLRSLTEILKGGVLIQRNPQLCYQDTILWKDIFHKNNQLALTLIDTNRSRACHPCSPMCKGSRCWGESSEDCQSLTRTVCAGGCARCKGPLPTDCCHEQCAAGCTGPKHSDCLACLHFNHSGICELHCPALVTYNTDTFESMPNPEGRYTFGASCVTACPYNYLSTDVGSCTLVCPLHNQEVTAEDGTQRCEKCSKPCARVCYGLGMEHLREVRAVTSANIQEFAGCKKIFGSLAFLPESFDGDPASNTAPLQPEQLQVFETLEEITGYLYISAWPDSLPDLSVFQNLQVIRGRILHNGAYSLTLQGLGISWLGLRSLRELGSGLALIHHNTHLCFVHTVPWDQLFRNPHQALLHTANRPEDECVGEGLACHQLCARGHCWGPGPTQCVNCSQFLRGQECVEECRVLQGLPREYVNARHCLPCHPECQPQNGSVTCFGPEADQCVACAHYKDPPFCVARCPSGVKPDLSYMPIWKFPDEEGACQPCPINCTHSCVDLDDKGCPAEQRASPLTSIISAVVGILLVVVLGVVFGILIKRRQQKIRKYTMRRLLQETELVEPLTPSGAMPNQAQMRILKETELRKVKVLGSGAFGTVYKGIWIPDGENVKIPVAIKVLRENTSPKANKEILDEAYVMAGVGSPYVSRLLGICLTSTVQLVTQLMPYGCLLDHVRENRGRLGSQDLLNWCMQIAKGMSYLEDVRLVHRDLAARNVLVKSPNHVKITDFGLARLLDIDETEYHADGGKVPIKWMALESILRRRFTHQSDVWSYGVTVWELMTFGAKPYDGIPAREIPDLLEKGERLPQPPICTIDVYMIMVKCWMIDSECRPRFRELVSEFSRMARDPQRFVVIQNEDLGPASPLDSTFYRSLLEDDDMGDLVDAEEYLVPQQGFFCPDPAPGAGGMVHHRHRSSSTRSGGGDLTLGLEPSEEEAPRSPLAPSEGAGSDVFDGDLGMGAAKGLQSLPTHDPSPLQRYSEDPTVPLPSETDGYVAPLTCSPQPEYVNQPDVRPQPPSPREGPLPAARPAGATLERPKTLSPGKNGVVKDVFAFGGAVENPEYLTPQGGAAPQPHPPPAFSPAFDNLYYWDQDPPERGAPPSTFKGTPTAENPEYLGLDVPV

[3] = reduced viability of SK-BR-3 breast cancer cells – cell-based, 24 h, human, pilot screen (AID 572); conditions: SK-BR-3 viability, CellTiter-Glo luminescence, at 10 µM, stronger effect = lower value;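 further: compound exposure lasted between 18 and 24 h rather than exactly 24 h; 100% = carrier-treated control wells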
[4] = H69AR cell proliferation blockers – human, duplicate replicates, primary screen (AID 580;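 active means viability at or under a set limit in both replicates, limit being median viability minus 3 SD, cut at about 48% in these data, passing the limit was not always enough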;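 further: 100% = mean luminescence of untreated wells and 0% = no signal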); conditions: H69AR lung tumor cells viability, ATP luminescence, 72 h; at 10 µM; stronger effect = lower value
[5] = MRP1 drug-resistance reversers in H69AR cells – cell-based, doxorubicin co-treatment, pilot screen (AID 601;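 active means viability loss from added drug above about 55%, and viability with drug at most 40%, in both replicates, limit read from the data, passing the limit was not always enough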); conditions: CellTiter-Glo, 72 h, at 10 µM; for differential viability (reversal): stronger effect = higher value
[6] = yeast transport mutant growth inhibition pilot in 384-well plates, post-Golgi transport modulator project (AID 636; in the data active means inhibition above about 31%); conditions: absorbance 615 nm, about 18 h, stronger effect = higher value
[7] = growth suppression of yeast trafficking mutant, preliminary HTS, modulators of trafficking downstream of Golgi apparatus project, 1536-format plate, OD 615 nm (AID 637; in the data active means inhibition above about 30%); conditions: yeast transport mutant growth, absorbance 615 nm, 18 h; stronger effect = higher value
[8] = HUVEC growth inhibition – cell-based, human, primary screen (AID 575;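 active means viability at or below 30% in both replicate assays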;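 further: 100% = median of untreated cell wells with 0.1% DMSO on each plate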); conditions: HUVEC proliferation, CellTiter-Glo luminescence, 72 h; at 10 µM; stronger effect = lower value
Procedure, shortened: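 Test system: HUVEC primary cells. Quantity: 1250 endothelial cells in each well. Dosing: single-point 10 µM, DMSO 0.1% final. Incubation: 72 h treatment at 37 °C. Measured by: CTG luminescence. Control set: DMSO cell controls and MePR drug controls. Plate: collagen-coated 384-well format.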

[9] = H69AR cells + 2 uM doxorubicin, measured here: viability with 2 uM doxorubicin, stronger effect = lower value
[10] = H69AR cells, compound alone cytotoxicity

Compound	viability [1] [%]	Her2 level [2]	viability [3]	viability [4]	differential viability (reversal) ([5]; H69AR cells + 2 uM doxorubicin)	viability [5, 9] [%]	viability [5, 10] [%]	inhibition [6]	inhibition [7]	viability [8]
COc1cc(C(=O)Nc2nc(-c3cccs3)cs2)cc(OC)c1OC	86	82% (inactive)	86% (inactive)	22.9% (active)	-14.2% (inactive)	37.2	22.9	1.51% (inactive)	23.6% (inactive)	
O=S(=O)(Nc1ccc2c(c1)OCO2)c1ccc(Br)s1	92	79% (inactive)	92% (inactive)	96.8% (inactive)	0.44% (inactive)	96.3	96.8	-4.47% (inactive)	-10.7% (inactive)	
CN1CCc2nc(SCCOc3ccccc3)c(C#N)cc2C1	150	25% (active)	150% (inactive)	84.8% (inactive)	-13.7% (inactive)	98.5	84.8	-1.69% (inactive)	0.67% (inactive)	
COc1ccc(C)cc1NC(=O)CCC(=O)Nc1ccc2nc(N3CCN(C)CC3)cc(C)c2c1	70.5	123% (inactive)	70.5% (inactive)	93.2% (inactive)	6.93% (inactive)	86.2	93.2	3.95% (inactive)	-6.17% (inactive)	
CSc1nc(N2CCOCC2)c2c(c1C#N)CCCCC2	112	96% (inactive)	112% (inactive)	86.8% (inactive)	12.9% (inactive)	73.9	86.8	0.79% (inactive)	17.9% (inactive)	
CCOC(=O)c1cnc(-n2nc(C)cc2C)nc1Nc1ccc(N(C)C)cc1	102	75.5% (inactive)	102% (inactive)	37.9% (active)	11.6% (inactive)	26.3	37.9	-6.05% (inactive)	-1.13% (inactive)	
Cc1nc2cc(N3CCCCC3)c(NC(=O)c3cccnc3)cc2c(=O)n1Cc1ccccc1	64	67.5% (inactive)	64% (inactive)	28.9% (active)	6.91% (inactive)	22	28.9	2.11% (inactive)	-8.33% (inactive)	
CCOC(=O)c1ccccc1NC(=O)c1c(O)c2ccccc2n(CC)c1=O	89	90% (inactive)	89% (inactive)	71.3% (inactive)	-11.1% (inactive)	82.3	71.3	-6.85% (inactive)	0.16% (inactive)	
COc1ccc(-c2n[nH]c(C)c2-c2ccc(Cl)cc2)c(O)c1OC	83.5	109% (inactive)	83.5% (inactive)	23.2% (active)	-10.6% (inactive)	33.8	23.2	-0.92% (inactive)	4.26% (inactive)	
CCOc1cc(NC(=O)c2ccco2)c(OCC)cc1NC(=O)CCc1ccc(OC)cc1	89	88% (inactive)	89% (inactive)	78.7% (inactive)	-9.95% (inactive)	88.6	78.7	2% (inactive)	1.31% (inactive)	
CCCOc1ccccc1C1CC(=O)Nc2cc3c(cc21)OCCO3 (centres undefined)	84	67% (inactive)	84% (inactive)	34.3% (active)	-39.2% (inactive)	73.5	34.3	-4.93% (inactive)	-2.3% (inactive)	
COc1ccccc1NC(=O)Cn1nnc(-c2ccccc2NC(=O)c2ccco2)n1	91.5	72.5% (inactive)	91.5% (inactive)	6.73% (active)	-4.18% (inactive)	10.9	6.73	-5.41% (inactive)	0.66% (inactive)	
CCOC(=O)c1c(C)oc2c1c(C=NCc1ccccn1)c(O)c1ccccc12	154	22% (active)	154% (inactive)	16.5% (active)	6.13% (inactive)	10.3	16.5	-8.38% (inactive)	3.67% (inactive)	
COCCn1c(-c2ccco2)nc2nc3ccccc3nc21			99.5% (inactive)	77.3% (inactive)	-2.21% (inactive)	79.6	77.3	-8.27% (inactive)	3.28% (inactive)	99.1% (inactive)
CCOC(=O)c1c(C)oc2c1c1c(c3ccccc32)OCN(Cc2cccnc2)C1	83.5	75% (inactive)	83.5% (inactive)		29.8% (inactive)	21.8	51.6	-0.39% (inactive)	-5.33% (inactive)	
O=c1c2ccccc2nc(SCc2nnc(-c3ccccc3Br)o2)n1-c1ccccc1	77	95.5% (inactive)	77% (inactive)	84.2% (inactive)	-3.29% (inactive)	87.5	84.2	-0.27% (inactive)	3.77% (inactive)	
CC(=Nc1cccc(O)c1)c1sc2ccccc2c1O	103	71.5% (inactive)	103% (inactive)		-38.1% (inactive)	92.5	54.5	-5.79% (inactive)	-3.33% (inactive)	
CC(C)Cc1nc(N2CCN(C(=O)c3ccco3)CC2)c(C#N)c2c1CCC2	172	93% (inactive)	172% (inactive)	84.5% (inactive)	2.99% (inactive)	81.5	84.5	-6.71% (inactive)	1.15% (inactive)	
C=C(C)COc1ccc(-c2nc(N)ncc2-c2ccc(OC)cc2)c(O)c1	160	73% (inactive)	160% (inactive)		1.44% (inactive)	31.8	33.2	-1.56% (inactive)	7.17% (inactive)	
CN1CCc2c(sc3c2c(=O)n(-c2cccc(Cl)c2)c2nncn32)C1			102% (inactive)	95.8% (inactive)	-13.3% (inactive)	109	95.8	-2.6% (inactive)	-5.41% (inactive)	84.5% (inactive)
CCOC(=O)/C=C(\C)Sc1cc(=O)oc2ccccc12	94.5	47.5% (active)	94.5% (inactive)	6.09% (active)	2.37% (inactive)	3.73	6.09	-0.92% (inactive)	1.45% (inactive)	
